Measured values collected from several papers.
Protocols differ between the studies behind these lines. pEC50, pIC50, pKd, pKi: −log10 of the molar value.
OR5K1 A2T/T15M/Y193C: OR5K1 (Homo sapiens, UniProt Q8NHB7, A2T/T15M/Y193C)
HTR6: 5-hydroxytryptamine receptor 6 (HTR6, Homo sapiens, UniProt P50406)
STAT3: Signal transducer and activator of transcription 3 (STAT3, Homo sapiens, UniProt P40763)
SIRT6: NAD-dependent protein deacylase sirtuin-6 (SIRT6, Homo sapiens, UniProt Q8N6T7)
PKM: Pyruvate kinase PKM (PKM, Homo sapiens, UniProt P14618)
HTR7: 5-hydroxytryptamine receptor 7 (HTR7, Homo sapiens, UniProt P34969)
CDK2: Cyclin-dependent kinase 2 (CDK2, Homo sapiens, UniProt P24941)

| Structure (SMILES) | target | test | setting | endpoint | result |
| --- | --- | --- | --- | --- | --- |
| CCc1ncc(C)nc1CC | OR5K1 A2T/T15M/Y193C | cAMP, agonist |  | pEC50 | 3.99 |
| Cc1ccc2cccc(N3CCN(CCCCOc4ccc5sc(C(C)C)nc5c4)CC3)c2n1 | HTR6 | cell-free assay, radioligand |  | pKi | 5.66 |
| CN(CC(=O)N(Cc1cc(C(C)(C)C)cc(C(C)(C)C)c1)c1ccc(C(=O)O)c(O)c1)S(=O)(=O)c1c(F)c(F)c(F)c(F)c1F | STAT3 | ligand displacement, FP |  | pKi | 4.43 |
| Nc1nc2c(ncn2[C@@H]2O[C@H](COP(=O)(O)OP(=O)(O)O)[C@@H](OP(=O)(O)OP(=O)(O)O)[C@H]2O)c(=O)[nH]1 | Xanthine-guanine phosphoribosyltransferase (Escherichia coli, UniProt P0A9M5) | binding, ITC |  | pKd | 5.49 |
| COc1ccc2c(Oc3ccc4c(C(=O)Nc5ccccc5N)cccc4c3)ccnc2c1 | Sodium channel protein type 5 subunit alpha (SCN5A, Homo sapiens, UniProt Q14524) | ion current, inhibitor |  | pIC50 | < 5.00 |
| CC(C)(C)c1ccc(CONC(=O)c2ccc(C(N)=O)cc2)cc1 | SIRT6 | enzyme activity, inhibitor, fluorescence |  | pIC50 | 5.55 |
| CCc1nccnc1CC | OR5K1 A2T/T15M/Y193C | cAMP, agonist |  | pEC50 | 3.30 |
| COc1cccc(CONC(=O)c2ccc(C(N)=O)cc2)c1 | SIRT6 | enzyme activity, inhibitor, fluorescence |  | pIC50 | 5.19 |
| c1cncc(-c2cccc(Nc3nccc(NC4CCCCC4)n3)c2)c1 | Serine/threonine-protein kinase D3 (PRKD3, Homo sapiens, UniProt O94806) | binding, competition with immobilised ligand |  | pKd | 5.77 |
| NC(=O)c1ccc(C(=O)NOCc2ccc(Sc3ccc(N)cc3)c(C(F)(F)F)c2)cc1 | SIRT6 | enzyme activity, inhibitor, fluorescence |  | pIC50 | 5.74 |
| Cc1cnc(C)c(C)n1 | OR5K1 (Homo sapiens, UniProt Q8NHB7, F62L) | cAMP, agonist |  | pEC50 | 3.42 |
| Cc1ccc(NS(=O)(=O)c2cc3c(cc2N2CCC(N(C)C)C2)NC(=O)CC3)cc1C (stereo not shown) | PKM | enzyme activity, activator |  | AC50 | > 20 µM |
| CN(C)CCSc1nc2ccccc2cc1-c1ccccc1 | HTR7 | ligand displacement, radioligand | cell membranes | pKi | 6.41 |
| CC(=O)N[C@H](C(=O)N[C@@H](CC(N)=O)C(=O)N[C@@H](CCCCN)C(=O)N1CCC[C@H]1C(=O)N[C@@H](CC(C)C)C(=O)N1CCC[C@H]1C(=O)N1CCC[C@H]1C(=O)N[C@@H](CC(C)C)C(=O)N1CCC[C@H]1C(=O)N[C@H](C(=O)N[C@@H](C)C(N)=O)C(C)C)C(C)C | Tyrosine-protein kinase Fyn, SH3 (FYN, Homo sapiens, UniProt P06241) | binding, ITC | pH 7 | pKd | 4.62 |
| Cc1nc2n(c(=O)c1CCN1CCC(c3noc4cc(F)ccc34)CC1)CCCC2O (stereo not shown) | HTR7 | ligand displacement, radioligand | cell membranes | pKi | 8.00 |
| Cc1ccc(NS(=O)(=O)c2cc3c(cc2N[C@H](C)CO)NC(=O)CC3)cc1C | PKM | enzyme activity, activator |  | AC50 | 0.88 µM |
| CC(=O)N=S(=O)(O)c1ccc(N/C=C2\C(=O)Nc3ccc4ncsc4c32)cc1 | CDK2 | binding |  | pKd | 6.28 |
| NC(=O)c1ccc(C(=O)NOCc2ccc(-n3cccn3)cc2)cc1 | SIRT6 | enzyme activity, inhibitor, fluorescence |  | pIC50 | 5.65 |
| CC1=C(/C=C/C2=CCC[C@@]3(C)[C@H]2CC[C@@H]3[C@@](C)(O)CCCC(C)C)C[C@@H](O)CC1 | Oxysterols receptor LXR-beta (NR1H2, Homo sapiens, UniProt P55055) | coactivator recruitment, agonist, TR-FRET |  | pEC50 | 7.00 to 8.00 |
| Cc1cccc(Sc2ccc(CONC(=O)c3ccc(C(N)=O)cc3)cc2C(F)(F)F)c1 | SIRT6 | enzyme activity, inhibitor, fluorescence |  | pIC50 | 5.74 |

| Structure (SMILES) | target | test | setting | endpoint | result |
| --- | --- | --- | --- | --- | --- |
| CC[C@H](NC(=O)[C@H](CS(=O)(=O)CC1CC1)N[C@@H](c1ccc(F)cc1)C(F)(F)F)C(=O)C(=O)NC1CC1 | Cathepsin B (CTSB, Homo sapiens, UniProt P07858) | enzyme activity, inhibitor, fluorescence | with preincubation | pKi | 9.48 |
| N#Cc1ccc(CONC(=O)c2ccc(C(N)=O)cc2)cc1 | SIRT6 | enzyme activity, inhibitor, fluorescence |  | pIC50 | 4.93 |
| Cc1ccc(NS(=O)(=O)c2ccc3c(c2)CCC(=O)N3)cc1F | PKM | enzyme activity, activator |  | AC50 | 0.54 µM |
| O=C(Nc1cc(C2CCCCC2)[nH]n1)c1ccc(Br)cc1 | CDK2 | binding, ITC |  | pKd | < 4.00 |
| Cc1ccc(NS(=O)(=O)c2cc3c(cc2-c2ccccc2)NC(=O)CO3)cc1C | PKM | enzyme activity, activator |  | AC50 | > 20 µM |
| Cc1cnc(-c2ccc(-c3ccc(NC(=O)Nc4c(F)cc(F)cc4F)cc3F)c3c2C(=O)NC3)[nH]1 | Mitogen-activated protein kinase kinase kinase kinase 1 (MAP4K1, Homo sapiens, UniProt Q92918) | binding, competition with immobilised ligand |  | pKd | 8.14 |
| COc1cccc(OC)c1NS(=O)(=O)c1ccc(N/C=C2\C(=O)Nc3ccc4ncsc4c32)cc1 | CDK2 | binding |  | pKd | 6.75 |
| C[C@H](NC(=O)CNC(=O)[C@@H]1CCCN1C(=O)[C@@H]1CCCN1C(=O)[C@H](C)NC(=O)[C@H](CCC(N)=O)NC(=O)CNC(=O)[C@@H]1CCCN1C(=O)[C@H](Cc1ccc(O)cc1)NC(=O)[C@H](C)NC(=O)CNC(=O)[C@@H]1CCCN1C(=O)[C@@H]1CCCN1C(=O)[C@H](C)NC(=O)[C@H](CCC(N)=O)NC(=O)CNC(=O)[C@@H]1CCCN1C(=O)[C@H](Cc1ccc(OP(=O)(O)O)cc1)NC(=O)[C@H](C)NC(=O)CN)C(=O)O | STAT3 | binding, ITC | pH 7.5 | pKd | ~4.40 |
| CC(C)[C@@H](CC[C@@H](C)[C@H]1CC[C@H]2[C@@H]3[C@H](O)C[C@H]4C[C@@H](NCCCNCCCCNCCCN)CC[C@]4(C)[C@H]3CC[C@]12C)OS(=O)(=O)O | Receptor-type tyrosine-protein phosphatase C (PTPRC, Homo sapiens, UniProt P08575) | enzyme activity, inhibitor |  | pKi | 4.74 |
| Cc1cc(NS(=O)(=O)c2ccc3c(c2)CCC(=O)N3)ccc1Cl | PKM | enzyme activity, activator |  | AC50 | 0.56 µM |
| O=C1c2ccccc2CCN1CCCCN1CCN(c2cccc(Cl)c2Cl)CC1 | HTR6 | ligand displacement, radioligand |  | pKi | 6.26 |
| C[C@@H](CO)Nc1cc2c(cc1S(=O)(=O)Nc1ccc(F)c(Cl)c1)CCC(=O)N2 | PKM | enzyme activity, activator |  | AC50 | 0.13 µM |
| COc1ccc(Sc2ccc(CONC(=O)c3ccc(C(N)=O)cc3)cc2C(F)(F)F)cc1 | SIRT6 | enzyme activity, inhibitor, fluorescence |  | pIC50 | 5.83 |
| C=Cc1cnccn1 | OR5K1 (Homo sapiens, UniProt Q8NHB7) | cAMP, agonist |  | pEC50 | < 2.82 |
| Cc1ccc(NS(=O)(=O)c2cc3c(cc2NC(C)C)NC(=O)CC3)cc1C | PKM | enzyme activity, activator |  | AC50 | 0.57 µM |
| COc1cccc(Sc2ccc(CONC(=O)c3ccc(C(N)=O)cc3)cc2C(F)(F)F)c1 | SIRT6 | enzyme activity, inhibitor, fluorescence |  | pIC50 | 5.95 |
| CN(CC(=O)N(Cc1ccc2ccccc2c1)c1ccc(C(=O)O)c(O)c1)S(=O)(=O)c1c(F)c(F)c(F)c(F)c1F | STAT3 | ligand displacement, FP |  | pKi | 4.49 |
| CNc1cc2c(cc1S(=O)(=O)Nc1ccc(C)c(C)c1)CCC(=O)N2 | PKM | enzyme activity, activator |  | AC50 | 0.44 µM |
| CN1CCN(C2=Nc3cscc3/C(=C/C#N)c3cscc32)CC1 | HTR7 | ligand displacement, radioligand | cell membranes | pKi | 6.82 |
| CC(C)c1nc2cc(OCCCCN3CCN(c4cccc5c4OCCO5)CC3)ccc2s1 | HTR6 | cell-free assay, radioligand |  | pKi | 5.64 |
